In ChEMBL document CHEMBL2016496, “The SAR development of dihydroimidazoisoquinoline derivatives as phosphodiesterase 10A inhibitors for the treatment of schizophrenia” (Bioorg Med Chem Lett, 2012):
Active and inactive are the calls of the source. No cut-off for these calls is given here.

Tests used:
[1] = biological target: cAMP and cAMP-inhibited cGMP 3',5'-cyclic phosphodiesterase 10A (Homo sapiens, UniProt Q9Y233); assay: Inhibition of human recombinant PDE10A assessed as inhibition of [3H]cAMP hydrolysis by scintillation proximity assay
Chain of cAMP and cAMP-inhibited cGMP 3',5'-cyclic phosphodiesterase 10A (Q9Y233 whole entry): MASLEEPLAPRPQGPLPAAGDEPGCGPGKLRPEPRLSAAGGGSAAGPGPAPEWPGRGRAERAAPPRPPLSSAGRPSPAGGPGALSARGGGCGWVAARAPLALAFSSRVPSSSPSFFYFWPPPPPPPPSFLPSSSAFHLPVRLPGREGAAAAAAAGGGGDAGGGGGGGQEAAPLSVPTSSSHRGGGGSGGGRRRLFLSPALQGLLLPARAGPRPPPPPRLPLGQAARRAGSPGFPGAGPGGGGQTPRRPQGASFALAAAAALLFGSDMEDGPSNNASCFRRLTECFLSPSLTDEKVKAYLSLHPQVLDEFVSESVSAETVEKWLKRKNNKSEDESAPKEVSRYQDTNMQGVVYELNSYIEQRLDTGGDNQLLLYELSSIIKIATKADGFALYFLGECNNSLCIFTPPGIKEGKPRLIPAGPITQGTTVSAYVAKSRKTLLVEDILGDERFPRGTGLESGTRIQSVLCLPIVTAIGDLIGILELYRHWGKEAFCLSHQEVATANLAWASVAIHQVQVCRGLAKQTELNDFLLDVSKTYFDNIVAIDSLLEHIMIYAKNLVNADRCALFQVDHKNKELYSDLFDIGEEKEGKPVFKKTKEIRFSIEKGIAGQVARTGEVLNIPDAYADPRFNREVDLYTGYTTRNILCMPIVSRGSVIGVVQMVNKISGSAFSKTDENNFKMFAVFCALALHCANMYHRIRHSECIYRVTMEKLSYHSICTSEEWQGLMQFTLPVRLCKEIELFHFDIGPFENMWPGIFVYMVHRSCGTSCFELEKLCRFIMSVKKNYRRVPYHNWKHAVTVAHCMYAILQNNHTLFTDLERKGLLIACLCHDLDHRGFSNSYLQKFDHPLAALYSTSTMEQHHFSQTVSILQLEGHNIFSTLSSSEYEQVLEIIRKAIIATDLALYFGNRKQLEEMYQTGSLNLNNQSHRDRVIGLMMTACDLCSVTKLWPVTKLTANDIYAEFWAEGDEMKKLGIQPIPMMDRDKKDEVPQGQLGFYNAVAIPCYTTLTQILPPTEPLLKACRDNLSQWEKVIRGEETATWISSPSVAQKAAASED
Method in brief: (§1)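 Scintillation proximity assay on recombinant human PDEs 1–11, with [³H]cAMP as substrate and hydrolysis of cAMP to AMP as read-out. Ki values are means of two experiments.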

[2] = biological target: T1, cGMP-inhibited 3',5'-cyclic phosphodiesterase 3A (Homo sapiens, UniProt Q14432); assay: Inhibition of human recombinant PDE3A assessed as inhibition of [3H]cAMP hydrolysis by scintillation proximity assay; method in brief: as §1
[3] = biological target: T2, High affinity 3',5'-cyclic-AMP phosphodiesterase 7A (Homo sapiens, UniProt Q13946); assay: Inhibition of human recombinant PDE7A1 assessed as inhibition of [3H]cAMP hydrolysis by scintillation proximity assay; method in brief: as §1
T2 sequence (Q13946 whole entry): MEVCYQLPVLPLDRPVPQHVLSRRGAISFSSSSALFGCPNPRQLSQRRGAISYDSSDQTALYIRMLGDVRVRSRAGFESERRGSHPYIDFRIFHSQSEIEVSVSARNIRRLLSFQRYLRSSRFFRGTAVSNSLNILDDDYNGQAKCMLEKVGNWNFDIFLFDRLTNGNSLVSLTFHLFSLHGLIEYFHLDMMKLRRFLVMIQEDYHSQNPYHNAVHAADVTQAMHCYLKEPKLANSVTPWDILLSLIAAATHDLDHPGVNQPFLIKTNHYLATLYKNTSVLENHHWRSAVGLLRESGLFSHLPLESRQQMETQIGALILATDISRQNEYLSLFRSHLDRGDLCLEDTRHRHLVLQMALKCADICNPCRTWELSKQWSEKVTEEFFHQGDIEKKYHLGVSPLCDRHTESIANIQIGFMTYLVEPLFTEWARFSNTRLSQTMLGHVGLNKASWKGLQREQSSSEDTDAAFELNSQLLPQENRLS

[4] = Clearance in rat hepatocytes assessed per 10^6 cells; assay type: ADME, cell-based, Hepatocyte; conditions: read-out: CLH
[5] = Clearance in monkey hepatocytes assessed per 10^6 cells; assay type: ADME, cell-based, Macaca mulatta, Hepatocyte; conditions: rhesus monkey, read-out: CLH
[6] = Clearance in human hepatocytes assessed per 10^6 cells; assay type: ADME, cell-based, Hepatocyte; conditions: read-out: CLH
Phosphodiesterase 8 = Phosphodiesterase 8 (Homo sapiens, UniProt O95263+O60658); assay: Inhibition of human recombinant PDE8 assessed as inhibition of [3H]cAMP hydrolysis by scintillation proximity assay; assay type: protein assay; method in brief: as §1
[7] = Dissociation constant, pKa of the compound; assay type: physicochemical
[8] = biological target: cGMP-specific 3',5'-cyclic phosphodiesterase (Homo sapiens, UniProt O76074); assay: Inhibition of human recombinant PDE5 assessed as inhibition of [3H]cAMP hydrolysis by scintillation proximity assay; method in brief: as §1
[9] = biological target: Dual 3',5'-cyclic-AMP and -GMP phosphodiesterase 11A (Homo sapiens, UniProt Q9HCR9); assay: Inhibition of human recombinant PDE11 assessed as inhibition of [3H]cAMP hydrolysis by scintillation proximity assay; method in brief: as §1
Chain of Dual 3',5'-cyclic-AMP and -GMP phosphodiesterase 11A (Q9HCR9 whole entry): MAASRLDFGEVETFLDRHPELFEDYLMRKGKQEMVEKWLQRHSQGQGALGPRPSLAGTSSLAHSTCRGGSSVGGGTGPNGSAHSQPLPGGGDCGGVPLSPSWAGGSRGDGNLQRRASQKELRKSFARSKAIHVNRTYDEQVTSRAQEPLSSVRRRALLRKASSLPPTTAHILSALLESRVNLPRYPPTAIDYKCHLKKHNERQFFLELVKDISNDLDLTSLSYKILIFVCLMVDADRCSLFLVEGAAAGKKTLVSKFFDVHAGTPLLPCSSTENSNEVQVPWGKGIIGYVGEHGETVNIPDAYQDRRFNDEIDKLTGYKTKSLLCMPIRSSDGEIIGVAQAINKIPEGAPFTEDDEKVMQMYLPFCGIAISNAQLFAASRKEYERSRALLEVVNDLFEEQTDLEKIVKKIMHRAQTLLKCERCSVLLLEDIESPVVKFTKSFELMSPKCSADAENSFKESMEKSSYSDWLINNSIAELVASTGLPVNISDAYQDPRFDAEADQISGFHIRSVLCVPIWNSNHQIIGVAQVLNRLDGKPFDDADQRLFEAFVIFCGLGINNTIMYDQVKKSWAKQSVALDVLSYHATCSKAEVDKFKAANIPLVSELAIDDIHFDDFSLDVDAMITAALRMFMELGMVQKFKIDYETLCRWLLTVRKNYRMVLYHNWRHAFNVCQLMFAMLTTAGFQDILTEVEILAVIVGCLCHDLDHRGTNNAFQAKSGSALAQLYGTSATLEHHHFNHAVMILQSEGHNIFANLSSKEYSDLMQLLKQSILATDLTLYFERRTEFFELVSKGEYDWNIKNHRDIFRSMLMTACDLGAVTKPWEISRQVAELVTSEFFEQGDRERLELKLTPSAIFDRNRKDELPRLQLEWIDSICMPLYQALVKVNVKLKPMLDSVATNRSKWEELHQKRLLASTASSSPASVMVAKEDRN

[10] = Solubility of the compound in 2% DMSO at pH 7.4; assay type: physicochemical
[11] = biological target: High affinity cGMP-specific 3',5'-cyclic phosphodiesterase 9A (Homo sapiens, UniProt O76083); assay: Inhibition of human recombinant PDE9 assessed as inhibition of [3H]cAMP hydrolysis by scintillation proximity assay; method in brief: as §1
Chain of High affinity cGMP-specific 3',5'-cyclic phosphodiesterase 9A (O76083 whole entry): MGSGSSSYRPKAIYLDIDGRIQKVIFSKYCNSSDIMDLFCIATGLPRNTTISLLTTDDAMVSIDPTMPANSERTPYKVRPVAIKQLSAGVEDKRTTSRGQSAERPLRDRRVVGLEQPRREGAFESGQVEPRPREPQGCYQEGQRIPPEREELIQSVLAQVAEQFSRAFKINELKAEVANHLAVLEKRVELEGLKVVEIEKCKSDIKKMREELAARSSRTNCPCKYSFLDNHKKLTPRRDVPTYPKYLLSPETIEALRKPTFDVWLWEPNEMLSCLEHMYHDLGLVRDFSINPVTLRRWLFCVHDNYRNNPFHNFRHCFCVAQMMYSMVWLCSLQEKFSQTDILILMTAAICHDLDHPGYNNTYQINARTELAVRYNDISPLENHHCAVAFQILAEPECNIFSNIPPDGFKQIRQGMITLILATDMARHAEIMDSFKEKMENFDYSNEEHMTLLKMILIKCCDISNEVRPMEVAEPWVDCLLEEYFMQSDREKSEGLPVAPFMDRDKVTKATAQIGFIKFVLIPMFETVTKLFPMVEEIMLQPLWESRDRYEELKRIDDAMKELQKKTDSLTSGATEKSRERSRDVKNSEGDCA

hERG (KCNH2) = hERG (KCNH2) (Homo sapiens, UniProt Q12809); assay: Inhibition of human ERG at 10 uM
Chain of hERG (KCNH2) (Q12809 whole entry): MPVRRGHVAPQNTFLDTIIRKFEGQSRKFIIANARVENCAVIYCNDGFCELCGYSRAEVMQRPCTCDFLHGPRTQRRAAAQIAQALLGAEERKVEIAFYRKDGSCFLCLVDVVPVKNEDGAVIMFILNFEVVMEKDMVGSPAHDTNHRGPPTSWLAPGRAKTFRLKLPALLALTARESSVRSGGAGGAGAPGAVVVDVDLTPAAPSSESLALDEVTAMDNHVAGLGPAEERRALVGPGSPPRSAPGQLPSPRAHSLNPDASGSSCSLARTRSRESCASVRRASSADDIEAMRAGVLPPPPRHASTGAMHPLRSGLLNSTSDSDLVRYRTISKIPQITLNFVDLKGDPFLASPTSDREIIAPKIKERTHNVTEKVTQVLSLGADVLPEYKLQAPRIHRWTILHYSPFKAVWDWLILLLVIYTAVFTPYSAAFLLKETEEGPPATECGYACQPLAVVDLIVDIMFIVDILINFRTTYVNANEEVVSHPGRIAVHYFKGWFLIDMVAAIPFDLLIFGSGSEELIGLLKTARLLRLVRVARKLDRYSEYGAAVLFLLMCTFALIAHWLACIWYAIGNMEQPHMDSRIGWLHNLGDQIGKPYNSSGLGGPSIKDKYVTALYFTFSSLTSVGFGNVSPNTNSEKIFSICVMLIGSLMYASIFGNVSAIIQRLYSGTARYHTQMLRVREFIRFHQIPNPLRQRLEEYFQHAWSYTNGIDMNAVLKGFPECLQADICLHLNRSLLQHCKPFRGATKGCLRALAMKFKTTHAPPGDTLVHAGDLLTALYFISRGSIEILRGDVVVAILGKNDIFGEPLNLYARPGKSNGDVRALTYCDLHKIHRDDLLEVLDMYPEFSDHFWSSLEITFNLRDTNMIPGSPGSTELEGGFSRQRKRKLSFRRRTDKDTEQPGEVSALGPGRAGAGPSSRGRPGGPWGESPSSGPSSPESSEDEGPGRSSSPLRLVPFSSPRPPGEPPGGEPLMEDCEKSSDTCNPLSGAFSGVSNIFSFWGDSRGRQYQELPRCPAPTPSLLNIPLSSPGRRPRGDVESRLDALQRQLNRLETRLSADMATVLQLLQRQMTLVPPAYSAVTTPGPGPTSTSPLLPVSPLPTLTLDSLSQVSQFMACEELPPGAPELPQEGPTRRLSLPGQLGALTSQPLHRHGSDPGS
Method in brief: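 hERG inhibition was measured on the IonWorks platform at 10 µM.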

[12] = biological target: cGMP-dependent 3',5'-cyclic phosphodiesterase (Homo sapiens, UniProt O00408); assay: Inhibition of human recombinant PDE2 assessed as inhibition of [3H]cAMP hydrolysis by scintillation proximity assay; method in brief: as §1
Phosphodiesterase 6 = assay: Inhibition of human recombinant PDE6 assessed as inhibition of [3H]cAMP hydrolysis by scintillation proximity assay; assay type: protein assay; method in brief: as §1
Phosphodiesterase 1 = Phosphodiesterase 1 (Homo sapiens, UniProt P54750+Q01064+Q14123); assay: Inhibition of human recombinant PDE1 assessed as inhibition of [3H]cAMP hydrolysis by scintillation proximity assay; assay type: protein assay; method in brief: as §1
Phosphodiesterase 4 = Phosphodiesterase 4 (Homo sapiens, UniProt P27815+Q08499+Q07343+Q08493); assay: Inhibition of human recombinant PDE4 assessed as inhibition of [3H]cAMP hydrolysis by scintillation proximity assay; assay type: protein assay; method in brief: as §1
[13] = biological target: T1, cGMP-inhibited 3',5'-cyclic phosphodiesterase 3A; assay: Inhibition of human recombinant PDE3A assessed as inhibition of [3H]cAMP hydrolysis at 3 uM by scintillation proximity assay
Method in brief: (§2)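 Recombinant human PDE3A or PDE7A1 was tested at a single 3 µM level in the scintillation proximity assay, with [³H]cAMP as substrate and cAMP-to-AMP hydrolysis as read-out. Results are expressed as % inhibition.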

[14] = biological target: T2, High affinity 3',5'-cyclic-AMP phosphodiesterase 7A; assay: Inhibition of human recombinant PDE7A1 assessed as inhibition of [3H]cAMP hydrolysis at 3 uM by scintillation proximity assay; method in brief: as §2
[15] = Toxicity in Cebus monkey assessed as akathisia at 3 to 6 mg/kg, po; assay type: organism-based; set-up: dose 3-6 mg/kg, route oral; conditions: in vivo
[16] = Toxicity in Cebus monkey assessed as extrapyramidal symptoms at 3 to 6 mg/kg, po; assay type: organism-based; set-up: dose 3-6 mg/kg, route oral; conditions: in vivo
Rattus norvegicus [17] = assay: Antipsychotic activity in CD rat assessed as inhibition of MK801-induced hyperactivity at 3 mg/kg, po; assay type: functional, organism-based; set-up: dose 3 mg/kg
Method in brief: (§3)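 Male CD rats were habituated to locomotor activity chambers 24 h before testing. On test day, MK-801 (0.3 mg/kg, sc) was co-administered with the PDE10 inhibitor (po) and the rats were placed in the apparatus. Inhibition is the activity of the inhibitor+MK-801 group as a percent of the vehicle+MK-801 group.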

[18] = Efflux ratio in human Caco2 cells; assay type: ADME, cell-based; conditions: Caco-2
[19] = Drug uptake in CD rat brain at 30 mg/kg, po after 1 hr; assay type: ADME, organism-based; set-up: dose 30 mg/kg, route oral
Rattus norvegicus [20] = assay: Antipsychotic activity in CD rat assessed as inhibition of MK801-induced hyperactivity at 30 mg/kg, po; assay type: functional, organism-based; set-up: dose 30 mg/kg; method in brief: as §3

| Compound | Ki [1] [nM] | Ki [2] [nM] | Ki [3] [nM] | hepatocyte CLint [4] [µL/min/1e6 cells] | hepatocyte CLint [5] [µL/min/1e6 cells] | hepatocyte CLint [6] [µL/min/1e6 cells] | further results |
| --- | --- | --- | --- | --- | --- | --- | --- |
| COc1cc2c(cc1OC)-c1c(-c3cnc(C(=O)NCc4ccccc4)s3)ncn1CC2 | 40 | > 100000 | 507 | – | – | – | – |
| COc1cc2c(cc1OC)-c1c(-c3cnc(CN4CCCOCC4)s3)ncn1CC2 | 3.8 | 224 | 3770 | – | – | – | – |
| COc1cc2c(cc1OC)-c1c(-c3cscn3)ncn1CC2 | 861 | – | – | – | – | – | – |
| COc1cc2c(cc1OC)-c1c(-c3ccc(Cl)cc3)ncn1CC2 | 183 | – | – | – | – | – | – |
| COc1cc2c(cc1OC)-c1c(-c3cncs3)nc(C)n1CC2 | 20 | 968 | 6120 | 9.2 | 65.5 | 7.5 | Ki (Phosphodiesterase 8): > 7100 nM; pKa [7]: 5; Ki [8]: > 7100 nM; Ki [9]: > 7100 nM; solubility [10]: > 150 µM; Ki [11]: > 7100 nM; inhibition at 10 µM (hERG (KCNH2)): 10%; Ki [12]: > 7100 nM; Ki (Phosphodiesterase 6): > 7100 nM; Ki (Phosphodiesterase 1): > 7100 nM; Ki (Phosphodiesterase 4): > 7100 nM |
| COc1cc2c(cc1OC)-c1c(-c3cccnc3)ncn1CC2 | 29 | 449 | – | 11.8 | 38.7 | 1.7 | Ki (Phosphodiesterase 8): > 4274 nM; Activity [15]: Non-toxic; pKa [7]: 3.5; Activity [16]: Non-toxic; Activity (Rattus norvegicus [17]): Active; Ki [8]: > 4270 nM; Ki [9]: > 4270 nM; solubility [10]: > 200 µM; Ki [11]: > 4270 nM; inhibition at 10 µM (hERG (KCNH2)): 24%; Ki [12]: > 4270 nM; Ki (Phosphodiesterase 6): > 4274 nM; Ki (Phosphodiesterase 1): > 4274 nM; efflux ratio [18]: 1.4; Ki (Phosphodiesterase 4): > 4274 nM; inhibition [14]: 45% |
| COc1cccc(-c2ncn3c2-c2cc(OC)c(OC)cc2CC3)c1 | 30 | 136 | 5540 | 61 | 66 | > 14 | – |
| COc1cc2c(cc1OC)-c1c(-c3ccccc3Cl)ncn1CC2 | 628 | – | – | – | – | – | – |
| COc1cc2c(cc1OC)-c1c(-c3cccc(N4CCOCC4)c3)ncn1CC2 | 6.4 | 1470 | 7500 | 61 | 66 | > 14 | – |
| COc1cc2c(cc1OC)-c1c(-c3cncs3)ncn1CC2 | – | 555 | 3700 | – | – | – | concentration at 1 h [19]: 350 ng/g; Ki (Phosphodiesterase 8): > 2000 nM; pKa [7]: 4.3; Ki [8]: > 2000 nM; Ki [9]: > 2000 nM; solubility [10]: > 200 µM; Ki [11]: > 2000 nM; inhibition at 10 µM (hERG (KCNH2)): 26%; Ki [12]: > 2000 nM; Activity (Rattus norvegicus [20]): Active; Ki (Phosphodiesterase 6): > 2000 nM; Ki (Phosphodiesterase 1): > 2000 nM; Ki (Phosphodiesterase 4): > 2000 nM |
| COc1cc2c(cc1OC)-c1c(-c3cccc(Br)c3)ncn1CC2 | 32 | 1280 | 10100 | 61 | 66 | > 14 | – |
| COc1cc2c(cc1OC)-c1c(-c3cccnc3)nc(C)n1CC2 | 25 | 727 | 5980 | 3.6 | 26.6 | 0.4 | Ki (Phosphodiesterase 8): > 7950 nM; pKa [7]: 4; Ki [8]: > 7950 nM; Ki [9]: > 7950 nM; solubility [10]: > 200 µM; Ki [11]: > 7950 nM; inhibition at 10 µM (hERG (KCNH2)): 29%; Ki [12]: > 7950 nM; Ki (Phosphodiesterase 6): > 7950 nM; Ki (Phosphodiesterase 1): > 7950 nM; Ki (Phosphodiesterase 4): > 7950 nM |
| COc1cc2c(cc1OC)-c1c(-c3cccnc3)ncn1C(C)C2 (stereo unspecified) | 12 | – | – | – | – | – | inhibition [13]: 97% |
| COc1cc2c(cc1OC)-c1c(-c3cnco3)ncn1CC2 | 31 | 1740 | 11100 | – | 67 | 25 | – |

Second part, led by results:

| Ki [1] [nM] | Ki [2] [nM] | Ki [3] [nM] | hepatocyte CLint [4] [µL/min/1e6 cells] | hepatocyte CLint [5] [µL/min/1e6 cells] | hepatocyte CLint [6] [µL/min/1e6 cells] | Compound | further results |
| --- | --- | --- | --- | --- | --- | --- | --- |
| 114 | – | – | – | – | – | COc1ccc(-c2ncn3c2-c2cc(OC)c(OC)cc2CC3)cc1 | – |
| 1.5 | 24 | 269 | – | – | – | COc1cc2c(cc1OC)-c1c(-c3cnc(C(=O)N4CCCOCC4)s3)ncn1CC2 | – |
| 240 | – | – | – | – | – | COc1cc2c(cc1OC)-c1c(-c3ccccn3)ncn1CC2 | – |
| 10 | 99 | 613 | – | – | – | COc1cc2c(cc1OC)-c1c(-c3cnc(C(=O)N4CCOCC4)s3)ncn1CC2 | – |
| 4.3 | 828 | 550 | 5.7 | 22.7 | 1.4 | COc1cc2c(cc1OC)-c1c(-c3cnc(C(=O)NC4CCOCC4)s3)ncn1CC2 | – |
| 8 | 277 | 3760 | 61 | 66 | > 14 | CCOc1cccc(-c2ncn3c2-c2cc(OC)c(OC)cc2CC3)c1 | – |
| 264 | – | – | – | – | – | COc1cc2c(cc1OC)-c1c(-c3cncn3C)ncn1CC2 | – |
| 186 | – | – | – | – | – | COc1cc2c(cc1OC)-c1c(-c3cnc(C)s3)ncn1CC2 | – |
| 6.6 | 148 | 4600 | – | – | – | COc1cc2c(cc1OC)-c1c(-c3cnc(CN4CCOCC4)s3)ncn1CC2 | – |
| 40 | – | – | – | – | – | COc1cc2c(cc1OC)-c1c(-c3cncnc3)ncn1CC2 | inhibition [13]: 14%; inhibition [14]: 13% |
| 8.7 | 149 | 243 | 49 | 59 | 66 | COc1cc2c(cc1OC)-c1c(-c3cnc(C(=O)N(C)C(C)(C)C)s3)ncn1CC2 | Ki (Phosphodiesterase 8): > 2000 nM; pKa [7]: 4; Ki [8]: > 2000 nM; Ki [9]: > 2000 nM; solubility [10]: > 200 µM; Ki [11]: > 2000 nM; inhibition at 10 µM (hERG (KCNH2)): 40%; Ki [12]: > 2000 nM; Ki (Phosphodiesterase 6): > 2000 nM; Ki (Phosphodiesterase 1): > 2000 nM; Ki (Phosphodiesterase 4): > 2000 nM |
| 508 | – | – | – | – | – | COc1cc2c(cc1OC)-c1c(-c3cocn3)ncn1CC2 | – |
| 26 | 177 | 2470 | – | – | – | COc1cc2c(cc1OC)-c1c(-c3cnc(N4CCOCC4)s3)ncn1CC2 | – |
| 212 | – | – | – | – | – | COc1cc2c(cc1OC)-c1c(-c3ccccc3OC)ncn1CC2 | – |
| 33 | 954 | 6930 | 61 | 66 | > 14 | COc1cc2c(cc1OC)-c1c(-c3cccc(Cl)c3)ncn1CC2 | – |
| 199 | – | – | – | – | – | COc1cc2c(cc1OC)-c1c(C3CCCCC3)ncn1CC2 | – |
| 26 | 540 | 4600 | – | – | – | COc1cc2c(cc1OC)-c1c(-c3cnc(CO)s3)ncn1CC2 | – |
| 101 | – | – | – | – | – | COc1cc2c(cc1OC)-c1c(-c3ccncc3)ncn1CC2 | – |
| 121 | – | – | – | – | – | COc1cc2c(cc1OC)-c1c(-c3ccccc3)ncn1CC2 | – |
